Test results reported in ChEMBL document CHEMBL4480371, “Benzoflavone derivatives as potent antihyperuricemic agents” (Medchemcomm, 2019).
The source made the active and inactive calls. The calls are words filed in the database; no cut-off is given here.

How the values were obtained:
[1] = molecular target: T1, Xanthine dehydrogenase/oxidase (Bos taurus, UniProt P80457); experiment: Inhibition of bovine milk xanthine oxidase using xanthine as substrate preincubated for 5 mins followed by substrate addition by UV-visible spectrophotometry
T1 sequence (P80457 whole entry): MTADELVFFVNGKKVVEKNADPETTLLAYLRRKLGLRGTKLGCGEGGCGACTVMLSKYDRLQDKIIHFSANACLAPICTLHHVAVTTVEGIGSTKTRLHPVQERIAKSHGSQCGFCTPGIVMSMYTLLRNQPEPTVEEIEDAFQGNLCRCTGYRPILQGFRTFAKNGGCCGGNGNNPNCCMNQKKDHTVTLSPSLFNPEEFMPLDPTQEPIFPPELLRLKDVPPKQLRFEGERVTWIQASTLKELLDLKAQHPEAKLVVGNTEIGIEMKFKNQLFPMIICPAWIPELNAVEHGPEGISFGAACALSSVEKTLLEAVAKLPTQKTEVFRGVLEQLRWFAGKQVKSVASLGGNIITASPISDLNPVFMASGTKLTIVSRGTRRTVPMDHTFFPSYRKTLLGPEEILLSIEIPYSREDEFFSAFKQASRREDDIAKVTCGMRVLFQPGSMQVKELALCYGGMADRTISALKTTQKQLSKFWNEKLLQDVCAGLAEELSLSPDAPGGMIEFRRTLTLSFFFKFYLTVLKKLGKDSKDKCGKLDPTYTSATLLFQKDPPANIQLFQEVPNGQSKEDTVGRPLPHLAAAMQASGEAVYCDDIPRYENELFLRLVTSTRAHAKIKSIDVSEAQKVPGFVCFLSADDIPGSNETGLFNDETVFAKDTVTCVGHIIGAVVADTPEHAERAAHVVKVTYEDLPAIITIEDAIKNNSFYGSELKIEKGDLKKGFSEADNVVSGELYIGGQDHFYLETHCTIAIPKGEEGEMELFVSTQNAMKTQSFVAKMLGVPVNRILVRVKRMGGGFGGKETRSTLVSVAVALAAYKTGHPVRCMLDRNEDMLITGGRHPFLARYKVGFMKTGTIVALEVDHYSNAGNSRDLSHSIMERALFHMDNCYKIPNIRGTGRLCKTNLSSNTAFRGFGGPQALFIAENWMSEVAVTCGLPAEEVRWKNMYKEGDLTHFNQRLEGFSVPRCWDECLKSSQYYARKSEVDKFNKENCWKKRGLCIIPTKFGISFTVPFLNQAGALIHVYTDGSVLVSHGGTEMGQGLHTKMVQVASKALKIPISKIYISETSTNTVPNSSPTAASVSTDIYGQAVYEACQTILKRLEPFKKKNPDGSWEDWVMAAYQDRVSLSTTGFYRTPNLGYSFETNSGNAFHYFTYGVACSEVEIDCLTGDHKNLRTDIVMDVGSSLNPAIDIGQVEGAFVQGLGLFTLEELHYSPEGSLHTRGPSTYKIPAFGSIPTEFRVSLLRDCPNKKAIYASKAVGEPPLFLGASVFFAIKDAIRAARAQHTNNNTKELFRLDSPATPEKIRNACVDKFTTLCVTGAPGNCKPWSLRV

[2] = Antioxidant activity assessed as DPPH radical scavenging activity shaken for 1 min and incubated under dark condition for 30 mins by spectrophotometric analysis; assay type: functional
Summary of the method: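 DPPH at 0.004% w/v and compounds were made in methanol, mixed 1.5 mL to 1 mL, shaken 1 min at 37 °C, then kept 30 min in the dark. Absorbance was read at 517 nm and % scavenging calculated against a DPPH-plus-methanol control. […] Triplicate, mean.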

Mus musculus [3] = experiment: Anti-hyperuricemic effect in Swiss albino mouse model of potassium oxonate-induced hyperuricemia model assessed as serum uric acid level at 1 to 10 mg/kg, po treated 1 hr post potassium oxonate addition and measured after 30 mins by ERBA method (reference value: 5.9 +/- 0.42 mg/dl); assay type: functional
Summary of the method: (§1)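 Male Swiss albino mice, […], 25–30 g, n = 6 per group, fasted 6 h from feed. Xanthine 500 mg/kg was given orally, then potassium oxonate 300 mg/kg ip 30 min later, both in 0.5% CMC. Compounds were dosed orally 1 h after oxonate. Retro-orbital blood was drawn 2 h after PO+Xn, and serum uric acid was read by kit at 505 nm (5 min, 37 °C). Mean ± S.E.M., ANOVA/Tukey.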

Mus musculus [4] = experiment: Anti-hyperuricemic effect in Swiss albino mouse model of potassium oxonate-induced hyperuricemia model assessed as reduction in serum uric acid level at 0.55 mg/kg, po treated 1 hr post potassium oxonate addition and measured after 30 mins by ERBA method; assay type: functional, organism-based; conditions: 0.5 mg/kg, in the assay text read “0.5 mg/kg” for “0.55 mg/kg”; summary of the method: as §1
Mus musculus [5] = experiment: Anti-hyperuricemic effect in Swiss albino mouse model of potassium oxonate-induced hyperuricemia model assessed as reduction in serum uric acid level treated orally 1 hr post potassium oxonate addition and measured after 30 mins by ERBA method; assay type: functional, organism-based; summary of the method: as §1
[6] = molecular target: T1, Xanthine dehydrogenase/oxidase; experiment: Competitive mixed type inhibition of bovine milk xanthine oxidase using xanthine as substrate preincubated for 5 mins followed by substrate addition by UV-visible spectrophotomety based Lineweaver-Burk plot analysis; conditions: cattle
Summary of the method: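 Bovine milk xanthine oxidase was assayed in 50 mM potassium phosphate (pH 7.6) at 25 °C, with uric acid formation followed at 293 nm. Enzyme was preincubated 5 min with inhibitor in 1% v/v DMSO, and the reaction was started with xanthine. Inhibition mode came from Lineweaver–Burk plots.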

Mus musculus [7] = experiment: Anti-hyperuricemic effect in Swiss albino mouse model of potassium oxonate-induced hyperuricemia model assessed as serum uric acid level at 10 mg/kg, po treated 1 hr post potassium oxonate addition and measured after 30 mins by ERBA method (reference value: 5.9 +/- 0.42 mg/dl); assay type: functional
Mus musculus [8] = experiment: Anti-hyperuricemic effect in Swiss albino mouse model of potassium oxonate-induced hyperuricemia model assessed as serum uric acid level at 5 mg/kg, po treated 1 hr post potassium oxonate addition and measured after 30 mins by ERBA method (reference value: 5.9 +/- 0.42 mg/dl); assay type: functional; summary of the method: as §1
[9] = Acute toxicity in potassium oxonate-induced Swiss albino mouse hyperuricemic model assessed as induction of abnormal behavior at 2000 mg/kg, po measured after 24 hrs; conditions: in vivo

SMILES	IC50 [1]	IC50 [2]	also measured
O=c1cc(-c2cccc(Cl)c2Cl)oc2ccc3ccccc3c12	18.6 µM	> 20 µM	–
Cc1ccc(-c2cc(=O)c3ccc4ccccc4c3o2)cc1	> 20 µM	6.5 µM	–
O=c1cc(-c2ccc([N+](=O)[O-])cc2)oc2ccc3ccccc3c12	5.21 µM	> 20 µM	inhibition (INH) [6]: Active; Activity (Mus musculus [7]): Active; Activity (Mus musculus [5]): Dose-dependent effect
O=c1cc(-c2ccc([N+](=O)[O-])cc2)oc2c1ccc1ccccc12	1.95 µM	0.62 µM	Activity (Mus musculus [7]): inactive; Activity (Mus musculus [5]): Dose-dependent effect
O=c1cc(-c2ccc(F)cc2)oc2ccc3ccccc3c12	12.4 µM	> 20 µM	–
O=c1cc(-c2ccc(Br)cc2)oc2ccc3ccccc3c12	8.9 µM	> 20 µM	Activity (Mus musculus [3]): 1.8 to 2.8 mg/dL; inhibition (Mus musculus [4]): inactive; Activity (Mus musculus [8]): Active; Activity (Mus musculus [5]): Dose-dependent effect
O=c1cc(-c2ccccc2Br)oc2c1ccc1ccccc12	16.8 µM	9.9 µM	–
O=c1cc(-c2ccccc2I)oc2ccc3ccccc3c12	> 20 µM	> 20 µM	–
O=c1cc(-c2cc(F)cc(F)c2)oc2ccc3ccccc3c12	7.67 µM	> 20 µM	Activity (Mus musculus [3]): 1.8 to 2.8 mg/dL; inhibition (Mus musculus [4]): inactive; Activity (Mus musculus [8]): Active; Activity [9]: Non-Toxic; Activity (Mus musculus [5]): Dose-dependent effect
O=c1cc(-c2cc([N+](=O)[O-])cc([N+](=O)[O-])c2)oc2ccc3ccccc3c12	> 20 µM	> 20 µM	–
O=c1cc(-c2cccc(Cl)c2)oc2ccc3ccccc3c12	> 20 µM	> 20 µM	–
O=c1cc(-c2cccc(Br)c2)oc2ccc3ccccc3c12	> 20 µM	> 20 µM	–
O=c1cc(-c2ccc(F)cc2)oc2c1ccc1ccccc12	0.62 µM	0.83 µM	Activity (Mus musculus [7]): inactive; Activity (Mus musculus [5]): Dose-dependent effect
O=c1cc(-c2cccc([N+](=O)[O-])c2)oc2ccc3ccccc3c12	> 20 µM	> 20 µM	–
O=c1cc(-c2ccccc2I)oc2c1ccc1ccccc12	19.4 µM	7.33 µM	–
O=c1cc(-c2ccccc2F)oc2c1ccc1ccccc12	4.94 µM	4.73 µM	Activity (Mus musculus [3]): 1.8 to 2.8 mg/dL; inhibition (Mus musculus [4]): inactive; Activity [9]: Non-Toxic; Activity (Mus musculus [5]): Dose-dependent effect
Oc1ncnc2[nH]ncc12 [ALLOPURINOL]	–	–	Activity (Mus musculus [7]): 1.8 mg/dL
Cc1nc(-c2ccc(OCC(C)C)c(C#N)c2)sc1C(=O)O [FEBUXOSTAT]	–	–	Activity (Mus musculus [8]): 1.5 mg/dL
O=c1cc(-c2cccc(Cl)c2Cl)oc2c1ccc1ccccc12	> 20 µM	10.9 µM	–
Cc1ccc(-c2cc(=O)c3c(ccc4ccccc43)o2)cc1	> 20 µM	> 20 µM	–
O=c1cc(-c2cccc(F)c2)oc2ccc3ccccc3c12	> 20 µM	> 20 µM	–

Continued, in another order:

IC50 [1]	IC50 [2]	SMILES	also measured
> 20 µM	> 20 µM	COc1ccc(-c2cc(=O)c3c(ccc4ccccc43)o2)cc1	–
> 20 µM	5.98 µM	O=c1cc(-c2cccc(Br)c2)oc2c1ccc1ccccc12	–
> 20 µM	15.6 µM	O=c1cc(-c2ccccc2)oc2c1ccc1ccccc12 [ALPHA-NAPHTHOFLAVONE]	–
8.93 µM	0.35 µM	O=c1cc(-c2ccc(Br)cc2)oc2c1ccc1ccccc12	Activity (Mus musculus [3]): 1.8 to 2.8 mg/dL; inhibition (Mus musculus [4]): inactive; Activity (Mus musculus [5]): Dose-dependent effect
> 20 µM	7.75 µM	O=c1cc(-c2cccc(Cl)c2)oc2c1ccc1ccccc12	–
> 20 µM	8.24 µM	O=c1cc(-c2cccc([N+](=O)[O-])c2)oc2c1ccc1ccccc12	–
> 20 µM	10.1 µM	O=c1cc(-c2cccc(F)c2)oc2c1ccc1ccccc12	–
6.95 µM	3.14 µM	O=c1cc(-c2cc(F)cc(F)c2)oc2c1ccc1ccccc12	Activity (Mus musculus [3]): 1.8 to 2.8 mg/dL; inhibition (Mus musculus [4]): inactive; Activity (Mus musculus [5]): Dose-dependent effect
18.9 µM	4.27 µM	COc1ccc(-c2cc(=O)c3ccc4ccccc4c3o2)cc1	–
14.7 µM	> 20 µM	O=c1cc(-c2ccccc2F)oc2ccc3ccccc3c12	–
17.1 µM	> 20 µM	O=c1cc(-c2ccccc2Br)oc2ccc3ccccc3c12	–
> 20 µM	> 20 µM	O=c1cc(-c2ccccc2)oc2ccc3ccccc3c12 [BETA-NAPHTHOFLAVONE]	–
> 20 µM	5.55 µM	O=c1cc(-c2cc([N+](=O)[O-])cc([N+](=O)[O-])c2)oc2c1ccc1ccccc12	–
